Assays:
[1] = tested on: Plasma; test: Anticoagulant activity in human plasma assessed as concentration required to produce 50% increase in activated partial thromboplastin time; assay type: functional
Method in brief: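 Citrated (one-tenth volume 0.11 M) plasma from healthy volunteers, spun 2,000 g 10 min, kept on ice; 10 mM DMSO stock diluted in plasma, up to 7 concentrations; aPTT on automated coagulometer, duplicates as mean ratio to baseline; EC1.5x (50% prolongation) by linear interpolation, as total plasma concentration.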

[2] = biological target: Coagulation factor XI (Homo sapiens, UniProt P03951); test: Inhibition of human coagulation factor 11a using pyroGlu-Pro-Arg-pNA as substrate after 10 to 120 mins at 37 degC by spectrophotometric method
Sequence of Coagulation factor XI (P03951 19-387 limits assumed): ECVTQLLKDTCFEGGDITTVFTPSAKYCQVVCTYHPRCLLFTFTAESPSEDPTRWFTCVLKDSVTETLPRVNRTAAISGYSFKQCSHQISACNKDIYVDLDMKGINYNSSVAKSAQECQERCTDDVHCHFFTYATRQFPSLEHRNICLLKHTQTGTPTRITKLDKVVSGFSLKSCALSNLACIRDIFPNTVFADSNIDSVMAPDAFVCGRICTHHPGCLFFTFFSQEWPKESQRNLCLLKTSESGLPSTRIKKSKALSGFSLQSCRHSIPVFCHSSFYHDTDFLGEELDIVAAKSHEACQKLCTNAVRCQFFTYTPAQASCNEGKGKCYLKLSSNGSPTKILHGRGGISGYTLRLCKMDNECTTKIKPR
Sequence of Coagulation factor XI (P03951 388-625 limits assumed): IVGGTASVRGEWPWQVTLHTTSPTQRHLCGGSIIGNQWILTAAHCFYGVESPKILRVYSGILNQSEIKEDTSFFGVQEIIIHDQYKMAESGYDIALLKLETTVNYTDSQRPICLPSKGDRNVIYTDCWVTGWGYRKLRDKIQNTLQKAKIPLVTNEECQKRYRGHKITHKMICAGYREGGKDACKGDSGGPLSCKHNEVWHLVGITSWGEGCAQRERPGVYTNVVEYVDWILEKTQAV
Method in brief: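 Purified human proteases, 37 °C; reaction started by adding enzyme to substrate (up to 4× Km) ± inhibitor; compound from DMSO, 1% DMSO final except where noted. […] Buffers: FXIa, chymotrypsin, tPA, plasmin, urokinase in 50 mM HEPES pH 7.4, 145 mM NaCl, 5 mM KCl, 0.1% PEG 8000; FXa, thrombin, trypsin, plasma kallikrein, aPC in 100 mM Na phosphate pH 7.4, 200 mM NaCl, 0.5% PEG 8000; FIXa in 50 mM Tris pH 7.4, 100 mM NaCl, 5 mM CaCl2, 0.5% PEG 8000, 2% DMSO.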

[3] = Half life in human liver microsomes; assay type: ADME, microsome

| SMILES | Ki [2] [nM] | half-life [3] [h] | EC1.5 [1] [µM] |
| --- | --- | --- | --- |
| COC(=O)Nc1ccc2c(c1)CCCC/C=C/C[C@H](NC(=O)/C=C/c1cc(Cl)ccc1-n1cnnn1)c1nc-2c[nH]1 | 184 | – | >40 |
| COC(=O)Nc1ccc2c(c1)OCCC/C=C/C[C@H](NC(=O)/C=C/c1cc(Cl)ccc1-n1cnnn1)c1nc-2c[nH]1 | 3920 | – | – |
| COC(=O)Nc1ccc2c(c1)CCCCCCC[C@H](NC(=O)/C=C/c1cc(Cl)ccc1-n1cnnn1)c1nc-2c[nH]1 | 600 | – | – |
| COC(=O)Nc1ccc2c(c1)NC(=O)C/C=C/C[C@H](NC(=O)/C=C/c1cc(Cl)ccc1-n1cnnn1)c1nc-2c[nH]1 | 264 | – | >40 |
| COC(=O)Nc1ccc2c(c1)NC(=O)CC/C=C\C[C@H](NC(=O)/C=C/c1cc(Cl)ccc1-n1cnnn1)c1nc-2c[nH]1 | – | – | 12 |
| COC(=O)Nc1ccc2c(c1)NCCC/C=C/C[C@H](NC(=O)/C=C/c1cc(Cl)ccc1-n1cnnn1)c1nc-2c[nH]1 | 514 | 0.283 | – |
| COC(=O)Nc1ccc2c(c1)OCCCCCC[C@H](NC(=O)/C=C/c1cc(Cl)ccc1-n1cnnn1)c1nc-2c(Cl)[nH]1 | 76 | – | >40 |

Second part, led by results:

| Ki [2] [nM] | half-life [3] [h] | SMILES | EC1.5 [1] [µM] |
| --- | --- | --- | --- |
| 42 | – | COC(=O)Nc1ccc2c(c1)CCCCCC[C@H](NC(=O)/C=C/c1cc(Cl)ccc1-n1cnnn1)c1nc-2c(Cl)[nH]1 | 27 |
| 0.03 | 0.967 | COC(=O)Nc1ccc2c(c1)NC(=O)CC/C=C/C[C@H](NC(=O)/C=C/c1cc(Cl)ccc1-n1cnnn1)c1nc-2c(Cl)[nH]1 | 0.28 |
| 3.8 | 1.03 | COC(=O)Nc1ccc2c(c1)NC(=O)OCCCC[C@H](NC(=O)/C=C/c1cc(Cl)ccc1-n1cnnn1)c1nc-2c[nH]1 | 0.86 |
| 68 | – | COC(=O)Nc1ccc2c(c1)CCCCCCC[C@H](NC(=O)/C=C/c1cc(Cl)ccc1-n1cnnn1)c1nc-2c(Cl)[nH]1 | 34 |
| 0.88 | 1.15 | COC(=O)Nc1ccc2c(c1)NC(=O)OC/C=C/C[C@H](NC(=O)/C=C/c1cc(Cl)ccc1-n1cnnn1)c1nc-2c[nH]1 | 0.45 |
| 27 | 0.2 | C=CC[C@H](NC(=O)/C=C/c1cc(Cl)ccc1-n1cnnn1)c1nc(-c2ccc(NC(=O)OC)cc2NC(=O)CC)c[nH]1 | 21 |
| 0.47 | 1.43 | COC(=O)Nc1ccc2c(c1)NC(=O)CCCCC[C@H](NC(=O)/C=C/c1cc(Cl)ccc1-n1cnnn1)c1nc-2c(Cl)[nH]1 | 0.92 |
